From ChEMBL document CHEMBL1629686, “Substrate selectivity and a novel role in inhibitor discrimination by residue 237 in the KPC-2 beta-lactamase” (Antimicrob Agents Chemother, 2010)
Converted amounts (≈) assume the structure as drawn.

Legend:
Klebsiella pneumoniae [1] = experiment: Activity of Klebsiella pneumoniae 1534 beta-lactamase KPC-2 T237S mutant by spectrophotometric analysis
Procedure, shortened: (§1)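 Purified KPC-2 variant enzymes (periplasmic lysate from E. coli, preparative isoelectric focusing). Hydrolysis followed by diode-array spectrophotometry in 10 mM PBS, pH 7.4, room temperature. Enzyme at 10 nM with substrate in molar excess for pseudo-first-order conditions. Vmax and Km came from a nonlinear least-squares Michaelis-Menten fit.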

Klebsiella pneumoniae [2] = experiment: Ratio of Kcat/Km for Klebsiella pneumoniae 1534 beta-lactamase KPC-2 T237S mutant by spectrophotometric analysis; procedure, shortened: as §1
Klebsiella pneumoniae [3] = experiment: Activity of Klebsiella pneumoniae 1534 beta-lactamase KPC-2 T237A mutant by spectrophotometric analysis; procedure, shortened: as §1
Klebsiella pneumoniae [4] = experiment: Antimicrobial activity against Klebsiella pneumoniae 1534 expressing beta-lactamase KPC-2 by agar dilution method in presence of beta-lactamase inhibitor Tazobactam; type: functional
Procedure, shortened: (§2)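 LB agar dilution MIC following CLSI criteria, inoculated with a Steers replicator. Tested as piperacillin-tazobactam at a fixed 8:1 ratio.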

Escherichia coli [5] = experiment: Antimicrobial activity against Escherichia coli DH10B harboring plasmid pBR322-catI carrying beta-lactamase KPC-2 by agar dilution method in presence of beta-lactamase inhibitor Tazobactam; type: functional; settings: K-12 DH10B; procedure, shortened: as §2
Escherichia coli [6] = experiment: Antimicrobial activity against Escherichia coli DH10B harboring plasmid pBC SK(+) carrying wild type beta-lactamase KPC-2 by agar dilution method in presence of beta-lactamase inhibitor Tazobactam; type: functional; settings: K-12 DH10B
Procedure, shortened: (§3)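 LB agar dilution MICs by CLSI criteria, inoculated with a Steers replicator. […] Strains were E. coli DH10B with or without pBC SK(+) carrying wild-type blaKPC-2 or a position 237 variant.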

Escherichia coli [7] = experiment: Antimicrobial activity against Escherichia coli DH10B harboring beta-lactamase KPC-2 T237A mutant by agar dilution method in presence of beta-lactamase inhibitor Tazobactam; type: functional; settings: K-12 DH10B; procedure, shortened: as §3
Escherichia coli [8] = experiment: Antimicrobial activity against Escherichia coli DH10B harboring beta-lactamase KPC-2 T237M mutant by agar dilution method in presence of beta-lactamase inhibitor Tazobactam; type: functional; settings: K-12 DH10B; procedure, shortened: as §3
Escherichia coli [9] = experiment: Antimicrobial activity against Escherichia coli DH10B harboring beta-lactamase KPC-2 T237N mutant by agar dilution method in presence of beta-lactamase inhibitor Tazobactam; type: functional; settings: K-12 DH10B; procedure, shortened: as §3
Escherichia coli [10] = experiment: Antimicrobial activity against Escherichia coli DH10B harboring beta-lactamase KPC-2 T237D mutant by agar dilution method in presence of beta-lactamase inhibitor Tazobactam; type: functional; settings: K-12 DH10B; procedure, shortened: as §3
Escherichia coli [11] = experiment: Antimicrobial activity against Escherichia coli DH10B harboring beta-lactamase KPC-2 T237H mutant by agar dilution method in presence of beta-lactamase inhibitor Tazobactam; type: functional; settings: K-12 DH10B; procedure, shortened: as §3
Escherichia coli [12] = experiment: Antimicrobial activity against Escherichia coli DH10B by agar dilution method in presence of beta-lactamase inhibitor Tazobactam; type: functional; settings: K-12 DH10B; procedure, shortened: as §3
Escherichia coli [13] = experiment: Antimicrobial activity against Escherichia coli DH10B harboring plasmid pBR322-catI carrying beta-lactamase KPC-2 by agar dilution method in presence of beta-lactamase inhibitor Sulbactam; type: functional; settings: K-12 DH10B
Escherichia coli [14] = experiment: Antimicrobial activity against Escherichia coli DH10B harboring beta-lactamase KPC-2 T237A mutant by agar dilution method in presence of beta-lactamase inhibitor Sulbactam; type: functional; settings: K-12 DH10B
Procedure, shortened: (§4)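 LB agar dilution MICs by CLSI criteria, applied with a Steers replicator. […] Hosts were E. coli DH10B carrying pBC SK(+) with wild-type blaKPC-2 or a position 237 variant.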

Escherichia coli [15] = experiment: Antimicrobial activity against Escherichia coli DH10B harboring beta-lactamase KPC-2 T237G mutant by agar dilution method in presence of beta-lactamase inhibitor clavulanic acid; type: functional; settings: K-12 DH10B
Procedure, shortened: (§5)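 LB agar dilution MICs per CLSI criteria, inoculated with a Steers replicator. […] Strains: E. coli DH10B alone, DH10B carrying empty pBC SK(+), or DH10B carrying pBC SK(+)-blaKPC-2 position 237 variants made by site-saturation mutagenesis and confirmed by sequencing. Plasmid selection used 20 mg/liter chloramphenicol.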

Escherichia coli [16] = experiment: Antimicrobial activity against Escherichia coli DH10B harboring beta-lactamase KPC-2 T237G mutant by agar dilution method in presence of beta-lactamase inhibitor Sulbactam; type: functional; settings: K-12 DH10B; procedure, shortened: as §4
Escherichia coli [17] = experiment: Antimicrobial activity against Escherichia coli DH10B harboring beta-lactamase KPC-2 T237I mutant by agar dilution method in presence of beta-lactamase inhibitor Sulbactam; type: functional; settings: K-12 DH10B; procedure, shortened: as §4
Escherichia coli [18] = experiment: Antimicrobial activity against Escherichia coli DH10B harboring beta-lactamase KPC-2 T237L mutant by agar dilution method in presence of beta-lactamase inhibitor clavulanic acid; type: functional; settings: K-12 DH10B; procedure, shortened: as §4
Escherichia coli [19] = experiment: Antimicrobial activity against Escherichia coli DH10B harboring beta-lactamase KPC-2 T237L mutant by agar dilution method in presence of beta-lactamase inhibitor Sulbactam; type: functional; settings: K-12 DH10B; procedure, shortened: as §4
Escherichia coli [20] = experiment: Antimicrobial activity against Escherichia coli DH10B harboring beta-lactamase KPC-2 T237M mutant by agar dilution method in presence of beta-lactamase inhibitor clavulanic acid; type: functional; settings: K-12 DH10B; procedure, shortened: as §4
Escherichia coli [21] = experiment: Antimicrobial activity against Escherichia coli DH10B harboring beta-lactamase KPC-2 T237V mutant by agar dilution method in presence of beta-lactamase inhibitor clavulanic acid; type: functional; settings: K-12 DH10B; procedure, shortened: as §4
Escherichia coli [22] = experiment: Antimicrobial activity against Escherichia coli DH10B harboring beta-lactamase KPC-2 T237V mutant by agar dilution method in presence of beta-lactamase inhibitor Sulbactam; type: functional; settings: K-12 DH10B; procedure, shortened: as §4
Escherichia coli [23] = experiment: Antimicrobial activity against Escherichia coli DH10B harboring beta-lactamase KPC-2 T237F mutant by agar dilution method in presence of beta-lactamase inhibitor Sulbactam; type: functional; settings: K-12 DH10B; procedure, shortened: as §4
Escherichia coli [24] = experiment: Antimicrobial activity against Escherichia coli DH10B harboring beta-lactamase KPC-2 T237W mutant by agar dilution method in presence of beta-lactamase inhibitor clavulanic acid; type: functional; settings: K-12 DH10B; procedure, shortened: as §5
Escherichia coli [25] = experiment: Antimicrobial activity against Escherichia coli DH10B harboring beta-lactamase KPC-2 T237Y mutant by agar dilution method in presence of beta-lactamase inhibitor Sulbactam; type: functional; settings: K-12 DH10B; procedure, shortened: as §4
Escherichia coli [26] = experiment: Antimicrobial activity against Escherichia coli DH10B harboring beta-lactamase KPC-2 T237P mutant by agar dilution method in presence of beta-lactamase inhibitor clavulanic acid; type: functional; settings: K-12 DH10B; procedure, shortened: as §5
Escherichia coli [27] = experiment: Antimicrobial activity against Escherichia coli DH10B harboring beta-lactamase KPC-2 T237Q mutant by agar dilution method in presence of beta-lactamase inhibitor Sulbactam; type: functional; settings: K-12 DH10B; procedure, shortened: as §4
Escherichia coli [28] = experiment: Antimicrobial activity against Escherichia coli DH10B harboring beta-lactamase KPC-2 T237S mutant by agar dilution method in presence of beta-lactamase inhibitor clavulanic acid; type: functional; settings: K-12 DH10B; procedure, shortened: as §4
Escherichia coli [29] = experiment: Antimicrobial activity against Escherichia coli DH10B harboring beta-lactamase KPC-2 T237D mutant by agar dilution method in presence of beta-lactamase inhibitor Sulbactam; type: functional; settings: K-12 DH10B; procedure, shortened: as §4
Escherichia coli [30] = experiment: Antimicrobial activity against Escherichia coli DH10B harboring beta-lactamase KPC-2 T237E mutant by agar dilution method in presence of beta-lactamase inhibitor clavulanic acid; type: functional; settings: K-12 DH10B; procedure, shortened: as §4
Escherichia coli [31] = experiment: Antimicrobial activity against Escherichia coli DH10B harboring beta-lactamase KPC-2 T237H mutant by agar dilution method in presence of beta-lactamase inhibitor Sulbactam; type: functional; settings: K-12 DH10B; procedure, shortened: as §4
Escherichia coli [32] = experiment: Antimicrobial activity against Escherichia coli DH10B harboring beta-lactamase KPC-2 T237K mutant by agar dilution method in presence of beta-lactamase inhibitor clavulanic acid; type: functional; settings: K-12 DH10B; procedure, shortened: as §5
Escherichia coli [33] = experiment: Antimicrobial activity against Escherichia coli DH10B harboring beta-lactamase KPC-2 T237R mutant by agar dilution method in presence of beta-lactamase inhibitor Sulbactam; type: functional; settings: K-12 DH10B; procedure, shortened: as §5
Klebsiella pneumoniae [34] = experiment: microbe, parasite or virus in culture; settings: 1534

In the case of CCN1CCN(C(=O)N[C@@H](C(=O)N[C@@H]2C(=O)N3[C@@H]2SC(C)(C)[C@@H]3C(=O)O)c2ccccc2)C(=O)C1=O [PIPERACILLIN], the Km (Klebsiella pneumoniae [1]) is reported as 6 µM, the kcat (Klebsiella pneumoniae [1]) is reported as 42 s⁻¹ and the kcat/Km (Klebsiella pneumoniae [2]) is reported as 7e+06 M⁻¹ s⁻¹. The Km (Klebsiella pneumoniae [3]) was 12 µM, the kcat (Klebsiella pneumoniae [3]) was 42 s⁻¹ and the MIC (Klebsiella pneumoniae [4]) was 64 µg/mL. It also gave an MIC (Escherichia coli [5]) of 64 µg/mL, an MIC (Escherichia coli [6]) of 8 µg/mL and an MIC (Escherichia coli [7]) of 4 µg/mL. The MIC (Escherichia coli [8]) was 2 µg/mL, the MIC (Escherichia coli [9]) was 1 µg/mL and the MIC (Escherichia coli [10]) was 1 µg/mL. The MIC (Escherichia coli [11]) was 1 µg/mL and the MIC (Escherichia coli [12]) was 0.5 µg/mL.
In the case of CC1(C)S[C@@H]2[C@H](NC(=O)[C@H](N)c3ccccc3)C(=O)N2[C@H]1C(=O)O [AMPICILLIN], the MIC (Escherichia coli [13]) is reported as 512 µg/mL, the MIC (Escherichia coli [14]) is reported as 64 µg/mL and the MIC (Escherichia coli [15]) is reported as 1 µg/mL. It also gave an MIC (Escherichia coli [16]) of 16 µg/mL, an MIC (Escherichia coli [17]) of 16 µg/mL and an MIC (Escherichia coli [18]) of 8 µg/mL. The MIC (Escherichia coli [19]) was 16 µg/mL, the MIC (Escherichia coli [20]) was 8 µg/mL and the MIC (Escherichia coli [21]) was 8 µg/mL. It also gave an MIC (Escherichia coli [22]) of 32 µg/mL, an MIC (Escherichia coli [23]) of 8 µg/mL and an MIC (Escherichia coli [24]) of 1 µg/mL. It also gave an MIC (Escherichia coli [25]) of 8 µg/mL, an MIC (Escherichia coli [26]) of 1 µg/mL and an MIC (Escherichia coli [27]) of 64 µg/mL. For the same molecule, the MIC (Escherichia coli [28]) was 4 µg/mL, the MIC (Escherichia coli [29]) was 16 µg/mL and the MIC (Escherichia coli [30]) was 8 µg/mL. It also gave an MIC (Escherichia coli [31]) of 16 µg/mL, an MIC (Escherichia coli [32]) of 1 µg/mL and an MIC (Escherichia coli [33]) of 1 µg/mL. It also gave an MIC (Klebsiella pneumoniae [34]) of 512 µg/mL (≈ 1470 µM).
